# Source: ChEMBL document CHEMBL1140411, “Deoxyuridine triphosphate nucleotidohydrolase as a potential antiparasitic drug target” (J Med Chem, 2005)
# Assays:
# [1] = target: T1, Deoxyuridine 5'-triphosphate nucleotidohydrolase, mitochondrial (Homo sapiens, UniProt P33316); assay: Inhibitory constant against human deoxyuridine 5'-triphosphate nucleotidohydrolase expressed in Escherichia coli BL21 (DE3) cells
# T1 sequence (P33316 whole entry): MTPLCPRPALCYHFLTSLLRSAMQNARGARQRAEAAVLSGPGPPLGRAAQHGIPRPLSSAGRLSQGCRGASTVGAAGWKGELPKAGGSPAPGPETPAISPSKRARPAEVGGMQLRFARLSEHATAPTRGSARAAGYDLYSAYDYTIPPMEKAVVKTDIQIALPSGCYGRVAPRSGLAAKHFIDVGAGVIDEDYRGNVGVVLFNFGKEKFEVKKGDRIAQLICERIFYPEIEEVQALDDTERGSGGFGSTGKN
# Summary of the method: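 Human dUTPase expressed in E. coli BL21(DE3) and purified like the Plasmodium enzyme (phosphocellulose, then gel filtration). dUTP hydrolysis followed continuously by stopped-flow as pH-indicator absorbance (cresol red/bicine, 50:2000 µM, 573 nm). Apparent KM from integrated Michaelis-Menten fits at each inhibitor concentration; Ki from linear KMapp versus [I].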
# L6 = assay: In vitro cytotoxicity aganist rat skeletal myoblasts (L-6 cells) after 72 hours; type: functional, cell-based; conditions: L6, 72 h
# Summary of the method: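 L-6 rat skeletal myoblasts seeded at 4 × 10^4 cells/mL in RPMI 1640 with 10% FBS and 2 mM L-glutamine. After 24 h, medium replaced with a serial drug dilution, then 72 h at 37 °C, 5% CO2. Alamar Blue added for a further 2-4 h. Fluorescence read at ex 536/em 588 nm. Run twice independently, in duplicate.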
# [2] = tested on: Trypanosoma brucei rhodesiense; assay: Inhibitory constant against Trypanosoma brucei rhodesiense upon incubation with the compound at 37 degrees C under a 5% CO2 atmosphere for 72 hours; type: functional, organism-based
# Leishmania donovani = assay: In vitro growth inhibitory activity against Leishmania donovani amastigotes at 37 degrees C under a 5% CO2 atmosphere for 96 hours; type: functional, organism-based
# Summary of the method: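 Mouse peritoneal macrophages in RPMI 1640 with 10% heat-inactivated FBS, infected after 24 h with L. donovani amastigotes at 3:1 (amastigote:macrophage). Free amastigotes washed out at 4 h. Next day, drug-containing medium added for 96 h at 37 °C, 5% CO2. Slides methanol-fixed and Giemsa-stained. Percentage of infected macrophages scored microscopically versus control; IC50 by linear regression. Twice independently, in duplicate.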
# Trypanosoma cruzi = assay: In vitro growth inhibitory activity against Trypanosoma cruzi in rat L-6 cells upon incubation at 37 degrees C in 5% CO2 atmosphere for 4 days; type: functional, organism-based; conditions: L6, 96 h
# Summary of the method: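 L-6 cells seeded at 2000 cells/well in RPMI 1640 with 10% FBS and 2 mM L-glutamine. After 24 h, 5000 T. cruzi Tulahuen C2C4 LacZ trypomastigotes added with serial drug dilutions, then 4 days at 37 °C, 5% CO2. CPRG/Nonidet substrate added and colour read at 540 nm after 2-4 h. IC50 from sigmoidal curve. Twice independently, in duplicate.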
# [3] = target: T2, dUTP pyrophosphatase (Plasmodium falciparum 3D7) (UniProt Q8II92); assay: Selectivity index for Plasmodium falciparum deoxyuridine 5'-triphosphate nucleotidohydrolase defined as (Ki Human)/(Ki Plasmodium falciparum)
# T2 sequence (whole entry): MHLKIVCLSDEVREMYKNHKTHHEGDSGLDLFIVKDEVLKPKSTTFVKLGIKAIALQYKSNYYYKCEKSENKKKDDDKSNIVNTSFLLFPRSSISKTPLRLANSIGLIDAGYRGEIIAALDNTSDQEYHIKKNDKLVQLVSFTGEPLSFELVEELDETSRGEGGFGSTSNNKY
# Summary of the method: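 Ratio of human dUTPase Ki to P. falciparum dUTPase Ki. Both Ki values came from stopped-flow pH-indicator assays following dUTP hydrolysis, with Ki derived from the dependence of apparent KM on inhibitor concentration.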
# dUTP pyrophosphatase [4] = target: T3, dUTP pyrophosphatase (Leishmania major, UniProt O15826); assay: Inhibitory constant against Leishmania major deoxyuridine 5'-triphosphate nucleotidohydrolase
# T3 sequence (O15826 whole entry): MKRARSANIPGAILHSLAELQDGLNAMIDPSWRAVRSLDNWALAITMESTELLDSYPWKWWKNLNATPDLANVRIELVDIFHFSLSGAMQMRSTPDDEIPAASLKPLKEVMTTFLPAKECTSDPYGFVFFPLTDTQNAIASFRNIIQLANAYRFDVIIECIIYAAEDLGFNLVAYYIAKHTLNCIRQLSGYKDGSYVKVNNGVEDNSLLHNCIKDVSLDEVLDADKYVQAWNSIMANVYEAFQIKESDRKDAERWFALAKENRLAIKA
# Plasmodium falciparum = assay: In vitro inhibitory activity against Plasmodium falciparum as [3H]hypoxanthine (50 uL) incorporation at 37C; type: functional, organism-based
# dUTP pyrophosphatase [5] = target: T4, dUTP pyrophosphatase (Plasmodium falciparum 3D7, UniProt Q8II92); assay: Inhibitory constant against Plasmodium falciparum deoxyuridine 5'-triphosphate nucleotidohydrolase expressed in Escherichia coli BL21 (DE3) cells
# T4 sequence (Q8II92 whole entry): T2 sequence (whole entry)
# Summary of the method: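 Recombinant PfdUTPase expressed in E. coli BL21(DE3) and purified by phosphocellulose and gel filtration to ~96% purity. Continuous stopped-flow assay following proton release with cresol red/bicine (50:2000 µM, 573 nm). Mix: 30 nM enzyme, 50 µM dUTP, 5 mM MgCl2, 2.5 mM DTT, 1.25 mg/mL BSA, 100 mM KCl. KMapp from integrated Michaelis-Menten fits, plotted against [I] to give Ki.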
Compound,Ki [1],IC50 (L6),IC50 [2],IC50 (Leishmania donovani),IC50 (Trypanosoma cruzi),SI [3],Ki (dUTP pyrophosphatase [4]),IC50 (Plasmodium falciparum),Ki (dUTP pyrophosphatase [5])
O=C(OC[C@H]1O[C@@H](n2ccc(=O)[nH]c2=O)C[C@@H]1O)c1ccccc1,> 1000 µM,> 271 µM,117 µM,> 90 µM,> 271 µM,> 3,> 1000 µM,> 15 µM,268 µM
O=c1ccn(C2CC(F)C(COC(c3ccccc3)(c3ccccc3)c3ccccc3)O2)c(=O)[nH]1 (stereo unspecified),457 µM,35 µM,47 µM,,29 µM,91,177 µM,2 µM,5 µM
CC(C)(C)[Si](C)(C)O[C@H]1C[C@H](n2ccc(=O)[nH]c2=O)O[C@@H]1CO,119 µM,> 263 µM,83 µM,> 88 µM,> 263 µM,0.2,114 µM,> 15 µM,648 µM
CC(C)(C)[Si](C)(C)OCC1C=CC(n2ccc(=O)[nH]c2=O)O1 (stereo unspecified),56.4 µM,,73 µM,,110 µM,5.6,> 1000 µM,51 µM,10 µM
CC(C)(C)[Si](C)(C)O[C@H]1C[C@H](n2ccc(=O)[nH]c2=O)O[C@@H]1COC(=O)NS(N)(=O)=O,> 1000 µM,,12 µM,> 51 µM,> 152 µM,> 4,> 1000 µM,37 µM,244 µM
O=C(NCC1OC(n2ccc(=O)[nH]c2=O)CC1O)C12CC3CC(CC(C3)C1)C2 (stereo unspecified),> 1000 µM,,> 231 µM,,> 231 µM,> 2,> 1000 µM,> 13 µM,426 µM
O=c1ccn([C@H]2C[C@H](F)[C@@H](CO)O2)c(=O)[nH]1,,> 391 µM,100 µM,> 391 µM,> 130 µM,,,> 21 µM,
O=c1ccn(C2C=CC(COP(=O)(Oc3ccccc3)Oc3ccccc3)O2)c(=O)[nH]1 (stereo unspecified),> 1000 µM,,68 µM,,> 204 µM,> 10,> 1000 µM,54 µM,99 µM
Cc1ccc(S(=O)(=O)NCC2OC(n3ccc(=O)[nH]c3=O)CC2O)cc1 (stereo unspecified),> 1000 µM,> 236 µM,102 µM,> 79 µM,> 236 µM,,> 1000 µM,> 13 µM,> 1000 µM
CC(C)(C)[Si](OC[C@H]1O[C@@H](n2ccc(=O)[nH]c2=O)C[C@@H]1O)(c1ccccc1)c1ccccc1,806 µM,23 µM,3 µM,,45 µM,192,> 1000 µM,6.6 µM,
O=c1ccn(C2CC(O)C(CNCc3ccccc3)O2)c(=O)[nH]1 (stereo unspecified),> 1000 µM,,17 µM,,> 83 µM,> 9,> 1000 µM,> 16 µM,111 µM
CC(C)(C)[Si](OCC1C=CC(n2ccc(=O)[nH]c2=O)O1)(c1ccccc1)c1ccccc1 (stereo unspecified),,67 µM,55 µM,,33 µM,> 833,178 µM,3 µM,
O=c1ccn([C@H]2C[C@H](O)[C@@H](COC(c3ccccc3)(c3ccccc3)c3ccccc3)O2)c(=O)[nH]1,18 µM,,24 µM,> 64 µM,306 µM,10,> 1000 µM,,
NS(=O)(=O)OCC1C=CC(n2ccc(=O)[nH]c2=O)O1 (stereo unspecified),> 1000 µM,,> 311 µM,,> 311 µM,> 4,> 1000 µM,163 µM,254 µM
CC(C)(C)[Si](C)(C)OC1CC(n2ccc(=O)[nH]c2=O)OC1CNC(c1ccccc1)(c1ccccc1)c1ccccc1 (stereo unspecified),> 1000 µM,7.8 µM,2.7 µM,,97 µM,> 3,> 1000 µM,1.8 µM,313 µM
CCOP(=O)(CC(=O)NCC1OC(n2ccc(=O)[nH]c2=O)CC1O)OCC (stereo unspecified),> 1000 µM,,41 µM,29 µM,> 222 µM,> 3,> 1000 µM,78 µM,324 µM
CCCCCCCCCCCCCCCC(=O)OCC1C=CC(n2ccc(=O)[nH]c2=O)O1 (stereo unspecified),350 µM,,113 µM,> 67 µM,> 201 µM,1.4,> 1000 µM,> 11 µM,256 µM
CC(C)(C)[Si](C)(C)O[C@H]1C[C@H](n2ccc(=O)[nH]c2=O)O[C@@H]1COS(N)(=O)=O,324 µM,,104 µM,> 7 µM,160 µM,3.7,> 1000 µM,40 µM,88 µM
O=c1ccn(C2C=CC(COC(c3ccccc3)(c3ccccc3)c3ccccc3)O2)c(=O)[nH]1 (stereo unspecified),157 µM,,55 µM,> 66 µM,44 µM,83,798 µM,> 11 µM,1.9 µM
O=c1ccn(C2CC(O)C(CNC(c3ccccc3)(c3ccccc3)c3ccccc3)O2)c(=O)[nH]1 (stereo unspecified),46 µM,44 µM,48 µM,,44 µM,230,304 µM,,0.2 µM
CC(C)(C)[Si](C)(C)OCC1OC(n2ccc(=O)[nH]c2=O)CC1F (stereo unspecified),,,59 µM,> 87 µM,37 µM,> 1.6,> 1000 µM,> 14 µM,628 µM
CC(C)[Si](OC[C@H]1O[C@@H](n2ccc(=O)[nH]c2=O)C[C@@H]1O)(C(C)C)C(C)C,> 1000 µM,25 µM,8 µM,,58 µM,> 4,> 1000 µM,> 13 µM,227 µM
O=c1ccn([C@H]2C[C@H](O)[C@@H](CO[Si](c3ccccc3)(c3ccccc3)c3ccccc3)O2)c(=O)[nH]1,909 µM,,15 µM,,71 µM,325,> 1000 µM,,
NS(=O)(=O)NC(=O)OC[C@H]1O[C@@H](n2ccc(=O)[nH]c2=O)C[C@@H]1O,> 1000 µM,,90 µM,> 65 µM,> 194 µM,> 2,314 µM,20 µM,468 µM
O=c1ccn([C@H]2C=C[C@@H](CO)O2)c(=O)[nH]1,> 1000 µM,,72 µM,,170 µM,> 3,> 1000 µM,214 µM,298 µM
CC(C)(C)[Si](OCC1OC(n2ccc(=O)[nH]c2=O)CC1F)(c1ccccc1)c1ccccc1 (stereo unspecified),808 µM,16 µM,29 µM,,32 µM,9.1,> 1000 µM,8.8 µM,89 µM
